Active and inactive are the calls of the source.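 Rule for the calls, unless noted: active = viability at or under a set limit in both replicates, limit being median viability minus 3 SD (cut at about 48% in these data, passing the limit was not always enough); inconclusive = at or under the limit in just one replicate; inactive = at or above the limit in both replicates.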

Experiment [1] can be described thus: Her2 expression decrease, cell viability multiplex – SKBR3 breast tumor cells, AlphaScreen, ATP viability, primary screen (AID 461;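 active = Her2 level under about 52% in both replicate screens, with viability over 70% of control, limit read from the data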;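 for Her2 level: lower value means less Her2 protein in the cells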;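 for viability: percent of carrier control wells set as 100% viability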). The settings on record: SKBR3 Her2 protein level, 18-24 h, measured here: SKBR3 viability, ATP luminescence, at 10 µM. A general note: Bead proximity is the source of the signal in Alpha formats.
Experiment [2] deals with Receptor tyrosine-protein kinase erbB-2 (Homo sapiens) (UniProt P04626). The description is as above. The settings on record: 18-24 h, at 10 µM, stronger effect = lower value.
Experiment [3] in a line: reduced viability of SK-BR-3 breast cancer cells – cell-based, 24 h, human, pilot screen (AID 572;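 active = viability at or below 10% of carrier control in both of two separate runs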;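 note: compound exposure lasted between 18 and 24 h rather than exactly 24 h; 100% = carrier-treated control wells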). The settings on record: SK-BR-3 viability, CellTiter-Glo luminescence, at 10 µM, stronger effect = lower value.
Experiment [4] is described as follows: HUVEC growth inhibition – cell-based, human, primary screen (AID 575;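 active = viability at or below 30% in both replicate assays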;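 note: 100% = median of untreated cell wells with 0.1% DMSO on each plate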). The settings on record: HUVEC proliferation, CellTiter-Glo luminescence, 72 h; at 10 µM; stronger effect = lower value. In short, it runs like this:
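System – primary HUVEC, no more than 12 passages · Medium – Low-serum (2% FBS) EBM, supplemented · Times – 72 h exposure, 37 °C, 5% CO2, 30 min RT equilibration · Measured by – luminescent ATP assay · Read-out – % viability relative to median vehicle-well signal on each plate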
Background: ATP-based viability assays read luminescence as a measure of living cells.

Experiment [5] is described as follows: H69AR cell proliferation blockers – human, duplicate replicates, primary screen (AID 580).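 Note: 100% = mean luminescence of untreated wells and 0% = no signal.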 To be noted: H69AR lung tumor cells viability, ATP luminescence, 72 h; at 10 µM; stronger effect = lower value.
Experiment [6] can be described thus: MRP1 drug-resistance reversers in H69AR cells – cell-based, doxorubicin co-treatment, pilot screen (AID 601;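 active = viability loss from added drug above about 55%, and viability with drug at most 40%, in both replicates, limit read from the data, passing the limit was not always enough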). To be noted: CellTiter-Glo, 72 h, at 10 µM; for differential viability (reversal): stronger effect = higher value.
The nature of experiment [7]: yeast transport mutant growth inhibition pilot in 384-well plates, post-Golgi transport modulator project (AID 636; in the data active = inhibition above about 31%). To be noted: absorbance 615 nm, about 18 h, stronger effect = higher value.
Experiment [8] can be described thus: growth suppression of yeast trafficking mutant, preliminary HTS, modulators of trafficking downstream of Golgi apparatus project, 1536-format plate, OD 615 nm (AID 637; in the data active = inhibition above about 30%). The settings on record: yeast transport mutant growth, absorbance 615 nm, 18 h; stronger effect = higher value.
Where [9] appears, read: H69AR cells + 2 uM doxorubicin, measured here: viability with 2 uM doxorubicin, stronger effect = lower value.
Setting [10] is: H69AR cells, compound alone cytotoxicity.

Chain of Receptor tyrosine-protein kinase erbB-2 (Homo sapiens) (P04626 whole entry, looked up): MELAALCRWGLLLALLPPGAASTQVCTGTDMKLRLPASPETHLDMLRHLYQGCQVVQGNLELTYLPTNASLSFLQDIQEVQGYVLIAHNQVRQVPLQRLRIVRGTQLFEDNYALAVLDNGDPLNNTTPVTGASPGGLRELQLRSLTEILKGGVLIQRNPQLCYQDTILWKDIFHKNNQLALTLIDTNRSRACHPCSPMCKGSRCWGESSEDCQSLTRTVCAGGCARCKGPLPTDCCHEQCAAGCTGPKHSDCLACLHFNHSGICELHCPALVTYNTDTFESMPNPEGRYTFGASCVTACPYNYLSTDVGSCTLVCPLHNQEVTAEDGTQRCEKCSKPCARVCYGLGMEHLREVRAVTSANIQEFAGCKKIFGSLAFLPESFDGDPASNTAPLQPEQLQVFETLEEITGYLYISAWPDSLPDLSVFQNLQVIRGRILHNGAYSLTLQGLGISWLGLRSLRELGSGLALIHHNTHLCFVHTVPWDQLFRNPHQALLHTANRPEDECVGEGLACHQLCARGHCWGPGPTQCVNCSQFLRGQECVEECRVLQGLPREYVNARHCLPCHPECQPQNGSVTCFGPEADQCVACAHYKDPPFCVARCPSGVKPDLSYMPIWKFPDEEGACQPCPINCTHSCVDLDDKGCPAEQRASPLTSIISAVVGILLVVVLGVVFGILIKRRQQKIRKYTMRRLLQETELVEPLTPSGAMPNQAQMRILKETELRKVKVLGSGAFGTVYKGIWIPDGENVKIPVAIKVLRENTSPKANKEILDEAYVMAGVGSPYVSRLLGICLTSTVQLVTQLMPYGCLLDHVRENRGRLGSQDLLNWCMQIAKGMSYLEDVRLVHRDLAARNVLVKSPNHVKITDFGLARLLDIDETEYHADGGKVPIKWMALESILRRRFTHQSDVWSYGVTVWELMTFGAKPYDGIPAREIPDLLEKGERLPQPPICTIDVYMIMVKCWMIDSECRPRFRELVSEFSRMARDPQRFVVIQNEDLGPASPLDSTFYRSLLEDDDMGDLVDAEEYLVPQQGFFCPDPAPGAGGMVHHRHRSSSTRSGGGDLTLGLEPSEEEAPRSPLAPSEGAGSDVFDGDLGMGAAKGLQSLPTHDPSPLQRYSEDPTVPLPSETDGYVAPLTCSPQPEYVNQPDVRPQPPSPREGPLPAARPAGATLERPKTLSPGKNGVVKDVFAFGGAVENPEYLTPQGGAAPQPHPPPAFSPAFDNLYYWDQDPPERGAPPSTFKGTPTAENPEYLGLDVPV

With `CC(=O)Nc1ccc2c(c1)nc(CCNC(=O)c1ccccc1)n2C`, the viability (as a rule, a read-out of living cells in per cent, often relative to untreated cells) in experiment [1] was 90.5%; in experiment [3] it was 90.5% (inactive); in experiment [4] it was 110% (inactive); in experiment [5] it was 102% (inactive); in experiment [6] (setting [9]), 85.7%; in experiment [6] (setting [10]), 102%. The Her2 level in experiment [2] is 89% (inactive). Further, the differential viability (reversal) in experiment [6] (H69AR cells + 2 uM doxorubicin) was 15.8% (inactive). Moreover, the inhibition (as a rule, the change of the read-out against control, counted positive when it falls) is -8.36% (inactive) in experiment [7] and -1.43% (inactive) in experiment [8].

`COc1ccc(OC)c(C2C3=C(CCCC3=O)Nc3c2c(=O)n(C)c(=O)n3C)c1` (stereo not given): the viability was 106% in experiment [1]; 106% (inactive) in experiment [3]; 103% (inactive) in experiment [4]; 102% (inactive) in experiment [5]; 107% in experiment [6] (setting [9]); 102% in experiment [6] (setting [10]). Also, the Her2 level in experiment [2] is 108% (inactive). Further, the differential viability (reversal) in experiment [6] (H69AR cells + 2 uM doxorubicin) is -5.08% (inactive). Also, the inhibition in experiment [7] was -2.24% (inactive); in experiment [8], -0.33% (inactive).

As to `Cc1ccc(NC(=O)CSc2nnc(-c3cnccn3)n2Cc2ccco2)cc1C`, the viability in experiment [1] is 80.5%; in experiment [3] it was 80.5% (inactive); in experiment [4] it was 80.6% (inactive); in experiment [5], 104% (inactive); in experiment [6] (setting [9]), 97.5%; in experiment [6] (setting [10]), 104%. The Her2 level in experiment [2] was 93% (inactive). Besides, the differential viability (reversal) in experiment [6] (H69AR cells + 2 uM doxorubicin) was 6.65% (inactive). In addition, the inhibition was -1.82% (inactive) in experiment [7] and -7.67% (inactive) in experiment [8].

For `O=C(c1ccc(Cl)cc1)C1CCN(C(=O)NC2CCCCC2)CC1`, the viability in experiment [1] is 92%; in experiment [3], 92% (inactive); in experiment [4] it was 101% (inactive); in experiment [5], 101% (inactive); in experiment [6] (setting [9]), 87%; in experiment [6] (setting [10]), 101%. Further, the Her2 level in experiment [2] was 92% (inactive). The differential viability (reversal) in experiment [6] (H69AR cells + 2 uM doxorubicin) is 14% (inactive). Also, the inhibition in experiment [7] is -4.8% (inactive); in experiment [8] it was -7.26% (inactive).

Take `CC(NC(=O)c1ccco1)C(c1cccs1)N1CCN(c2ccc(F)cc2)CC1` (stereo not given): the viability is 96% in experiment [1]; 96% (inactive) in experiment [3]; 67.9% (inactive) in experiment [4]; 86.2% (inactive) in experiment [5]; 102% in experiment [6] (setting [9]); 86.2% in experiment [6] (setting [10]). In experiment [2], the Her2 level is 89% (inactive). For the same molecule, in experiment [6] (H69AR cells + 2 uM doxorubicin), the differential viability (reversal) is -15.7% (inactive). For the same molecule, the results for the inhibition in experiment [7] and in experiment [8] were -4.13% (inactive) and 0.16% (inactive), respectively.

For the molecule `CCOC(=O)c1ccc(NC(=O)c2ccc(NS(C)(=O)=O)cc2)cc1`, the viability in experiment [1] is 97%; in experiment [3] it was 97% (inactive); in experiment [4], 92.1% (inactive); in experiment [5], 82.9% (inactive); in experiment [6] (setting [9]) it was 79%; in experiment [6] (setting [10]) it was 82.9%. Further, in experiment [2], the Her2 level was 83% (inactive). For the same molecule, in experiment [6] (H69AR cells + 2 uM doxorubicin), the differential viability (reversal) is 3.85% (inactive). In addition, the figures for the inhibition in experiment [7] and in experiment [8] were -0.8% (inactive) and -4.92% (inactive), respectively.

As for `C=CCOC(=O)CCC(=O)Nc1cc(OC)nc(OC)n1`, the viability in experiment [1] was 112%; in experiment [3], 112% (inactive); in experiment [4] it was 92.1% (inactive); in experiment [5], 90.8% (inactive); in experiment [6] (setting [9]), 90.1%; in experiment [6] (setting [10]), 90.8%. Also, the Her2 level in experiment [2] is 112% (inactive). Further, in experiment [6] (H69AR cells + 2 uM doxorubicin), the differential viability (reversal) is 0.705% (inactive). For the same molecule, the inhibition in experiment [7] is -3.07% (inactive); in experiment [8], 8.73% (inactive).

With `COC(=O)c1sc(N)c(C(=O)OC)c1CSc1nc2sc3c(c2c(=O)n1C)CCC3`, the viability in experiment [1] is 88%; in experiment [3], 88% (inactive); in experiment [4] it was 81.5% (inactive); in experiment [5], 62.3% (inactive); in experiment [6] (setting [9]) it was 53.5%; in experiment [6] (setting [10]) it was 62.3%. Further, the Her2 level in experiment [2] was 103% (inactive). For the same molecule, in experiment [6] (H69AR cells + 2 uM doxorubicin), the differential viability (reversal) is 8.74% (inactive). The figures for the inhibition in experiment [7] and in experiment [8] were -2.84% (inactive) and 2.62% (inactive), respectively.

With `O=C(O)C1CCCCC1C(=O)NCCc1ccccc1` (stereo not given), the viability in experiment [1] was 87.5%; in experiment [3] it was 87.5% (inactive); in experiment [4], 103% (inactive); in experiment [5], 99.2% (inactive); in experiment [6] (setting [9]), 92%; in experiment [6] (setting [10]), 99.2%. In addition, the Her2 level in experiment [2] was 104% (inactive). In addition, the differential viability (reversal) in experiment [6] (H69AR cells + 2 uM doxorubicin) was 7.15% (inactive). The inhibition in experiment [7] was 0.55% (inactive); in experiment [8] it was 10.3% (inactive).

Take `CSc1nc(NC(C)(C)C)nc(Oc2ccc(=O)[nH]n2)n1`: the viability in experiment [1] is 101%; in experiment [3] it was 101% (inactive); in experiment [4] it was 107% (inactive); in experiment [5] it was 92.1% (inactive); in experiment [6] (setting [9]) it was 91.7%; in experiment [6] (setting [10]) it was 92.1%. Also, the Her2 level in experiment [2] is 93.5% (inactive). Also, the differential viability (reversal) in experiment [6] (H69AR cells + 2 uM doxorubicin) was 0.405% (inactive). The inhibition in experiment [7] was -3.82% (inactive); in experiment [8] it was 2.46% (inactive).

Take `CCCN(S(=O)(=O)c1ccc(OCC)cc1)S(=O)(=O)c1cccs1`: the viability in experiment [1] is 89%; in experiment [3], 89% (inactive); in experiment [4], 88.1% (inactive); in experiment [5] it was 89.8% (inactive); in experiment [6] (setting [9]) it was 84%; in experiment [6] (setting [10]), 89.8%. For the same molecule, the Her2 level in experiment [2] is 100% (inactive). Moreover, the differential viability (reversal) in experiment [6] (H69AR cells + 2 uM doxorubicin) was 5.81% (inactive). The figures for the inhibition in experiment [7] and in experiment [8] were 0.8% (inactive) and -10.8% (inactive), respectively.

As to `Cc1ccccc1C(=O)NC1CCN(CC(=O)Nc2nccs2)CC1`, the viability was 92.5% in experiment [1]; 92.5% (inactive) in experiment [3]; 88.8% (inactive) in experiment [4]; 97.8% (inactive) in experiment [5]; 86.2% in experiment [6] (setting [9]); 97.8% in experiment [6] (setting [10]). Further, the Her2 level in experiment [2] is 96% (inactive). Also, the differential viability (reversal) in experiment [6] (H69AR cells + 2 uM doxorubicin) is 11.6% (inactive). The figures for the inhibition in experiment [7] and in experiment [8] were -0.67% (inactive) and 5.08% (inactive), respectively.

On to `CCOC(=O)N1CCN(S(=O)(=O)c2ccc(OCC)c(C)c2)CC1`, for which the viability in experiment [1] was 110%; in experiment [3] it was 110% (inactive); in experiment [4], 88.9% (inactive); in experiment [5], 103% (inactive); in experiment [6] (setting [9]), 85.5%; in experiment [6] (setting [10]), 103%. Also, the Her2 level in experiment [2] was 88.5% (inactive). Further, the differential viability (reversal) in experiment [6] (H69AR cells + 2 uM doxorubicin) is 17.6% (inactive). Moreover, the inhibition is -1.95% (inactive) in experiment [7] and -3.17% (inactive) in experiment [8].

Regarding `Cc1cc(=O)oc2ccc(OCC(=O)N3CCC(C)CC3)cc12`, the viability was 87% in experiment [1]; 87% (inactive) in experiment [3]; 92.3% (inactive) in experiment [4]; 96.3% (inactive) in experiment [5]; 90.7% in experiment [6] (setting [9]); 96.3% in experiment [6] (setting [10]). Besides, the Her2 level in experiment [2] is 90% (inactive). Further, in experiment [6] (H69AR cells + 2 uM doxorubicin), the differential viability (reversal) was 5.65% (inactive). Further, the results for the inhibition in experiment [7] and in experiment [8] were -1.05% (inactive) and 1.15% (inactive), respectively.

`CCOC(=O)CSC1=C(C#N)C(=O)NC(c2ccc(OC)c(OC)c2)S1` (stereo not given): the viability in experiment [1] is 104%; in experiment [3], 104% (inactive); in experiment [4] it was 74.6% (inactive); in experiment [5], 97.2% (inactive); in experiment [6] (setting [9]), 99%; in experiment [6] (setting [10]) it was 97.2%. Besides, the Her2 level in experiment [2] was 99% (inactive). In addition, the differential viability (reversal) in experiment [6] (H69AR cells + 2 uM doxorubicin) was -1.72% (inactive). For the same molecule, the figures for the inhibition in experiment [7] and in experiment [8] were -4.79% (inactive) and 0.16% (inactive), respectively.

With `O=C(Cc1cccs1)Nc1nnc(CCc2ccccc2)s1`, the viability is 110% in experiment [1]; 110% (inactive) in experiment [3]; 88.7% (inactive) in experiment [4]; 80.7% (inactive) in experiment [5]; 86.4% in experiment [6] (setting [9]); 80.7% in experiment [6] (setting [10]). Besides, in experiment [2], the Her2 level is 91.5% (inactive). Moreover, the differential viability (reversal) in experiment [6] (H69AR cells + 2 uM doxorubicin) is -5.74% (inactive). Moreover, the results for the inhibition in experiment [7] and in experiment [8] were -0.78% (inactive) and -0.5% (inactive), respectively.

For the origin of these results see PubChem BioAssay.
